In PubChem BioAssay AID1230 (PCMD, 2008):
Among all 210,000 compounds or so, about 220 (0.1%) were called active. The list comes from a sample in which actives are over-represented; it also holds similar structures and randomly drawn compounds. Values without a mark were called inactive.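 The calls were made as follows: active = signal enhancement of 30% or more; inactive = the rest.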

Each molecule was assayed against E3 ubiquitin-protein ligase Mdm2 (Homo sapiens) (UniProt Q00987) (assay: increase of MDM2 autoubiquitination reporter luminescence – cell-based, 1536-well, MDM2 E3 ligase inhibitor project, primary screen (AID 1230;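 also: higher signal means inhibition of MDM2 E3 ligase activity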)). Conditions: cell-based MDM2 ubiquitination luciferase reporter, 2 h; at 5 µM; hits give high values; 0 = plate control, 100 = twice control, blank-subtracted.
E3 ubiquitin-protein ligase Mdm2 (Homo sapiens), sequence (Q00987 whole entry, looked up, the tested form may be a part): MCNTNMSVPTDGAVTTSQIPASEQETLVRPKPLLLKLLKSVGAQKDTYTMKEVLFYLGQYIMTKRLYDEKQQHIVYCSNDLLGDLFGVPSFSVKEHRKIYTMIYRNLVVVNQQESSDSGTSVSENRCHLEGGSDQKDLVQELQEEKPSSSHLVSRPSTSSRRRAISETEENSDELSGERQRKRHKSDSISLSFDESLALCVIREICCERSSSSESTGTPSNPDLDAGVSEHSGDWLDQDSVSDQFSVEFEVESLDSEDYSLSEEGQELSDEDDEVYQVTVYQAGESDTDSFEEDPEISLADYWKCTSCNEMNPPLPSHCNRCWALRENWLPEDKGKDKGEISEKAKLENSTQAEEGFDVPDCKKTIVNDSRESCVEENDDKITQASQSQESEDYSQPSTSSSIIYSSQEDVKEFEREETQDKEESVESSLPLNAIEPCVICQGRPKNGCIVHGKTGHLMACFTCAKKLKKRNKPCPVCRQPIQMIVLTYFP
In short: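 test system = mammalian cells stably expressing self-ubiquitinating, self-degrading MDM2 E3–luciferase fusion | quantity = 2000 cells/well | incubation = cell settling 4 h, compound treatment 2 h, both 37 °C | signal = luminescence with SteadyLite reagent, 15 min at room temperature | evaluation = % enhancement relative to plate controls after blank subtraction | benchmarks = plate controls and plate blanks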

Structure (SMILES) | signal enhancement
O=S(=O)(Nc1ccc(OC(F)(F)F)cc1)c1cccc2nonc12 | 7.33%
COc1ccc(/C=C/C(=O)Nc2ccc3c(c2)OCCO3)cc1OC | -7.44%
O=C(NC(=S)Nc1cccc2c(O)cccc12)c1cccc(Br)c1 | -0.26%
COC(=O)N(NC(=O)C(O)(C(C)C)C(C)C)c1ccccc1 | -12.4%
CS(=O)(=O)c1ccc(Cl)c(NC(=O)Nc2ccccc2)c1 | -9.46%
CSc1nnnn1-c1c(C)cc(C)cc1C | -3.25%
Cn1c2ccc(F)cc2c2nnc(NN)nc21 | -2.02%
O=C(NCCC1=CCCCC1)c1ccc(Cl)c([N+](=O)[O-])c1 | 59.6% (active)
Cn1nnc2cc(C(=O)NCCC3=CCCCC3)ccc21 | -41.3%
CCN(CCO)C(=S)Nc1cc(C(=O)OC)ccc1C(=O)OC | 3.69%
O=C(CCS(=O)(=O)Cc1ccccc1F)NCCCN1CCCCC1 | 35.1% (active)
O=S(=O)(c1ccc(NC(=S)NN=C(C2CC2)C2CC2)cc1)N1CCOCC1 | -6.04%
CCN(CC)CCn1c(N)c(S(=O)(=O)c2ccccc2)c2nc3ccccc3nc21 | -7.92%
CC(=O)NNC(=O)c1csc(Cc2c(Cl)sc3ccc(Cl)cc23)n1 | -2.59%
O=C(NCCCn1ccnc1)C(=O)NCC1OCCN1S(=O)(=O)c1cc(F)ccc1F (stereo unspecified) | -1.11%
CCCc1nc2c(c(=O)c3ccccc3n2C)c(=O)n1-c1cc(C)cc(C)c1 | -9.46%
CCOC(=O)CNC(=O)CSc1nnnn1-c1cc(C)ccc1C | 16.5%
Cc1cc(SCC(=O)c2ccccc2)nc(SCC(=O)c2ccccc2)n1 | -22.4%

Structure (SMILES) | signal enhancement
Clc1ccc(-c2cc(-c3ccccn3)on2)c(Cl)c1 | -77.9%
Cc1ccc2c(c1)nnc1nnc(SCC(=O)O)n12 | 0.72%
COc1ccc(CCNC(=O)C(=O)Nc2ccc3nc4n(c(=O)c3c2)CCCCC4)cc1OC | 3.62%
Cc1ccc(Oc2nc(-c3ccccn3)nc3ccccc23)cc1 | -1.85%
N/C(=N\OC(=O)Nc1ccccc1)c1ccno1 | -4.12%
COCCNc1nc(-c2ccccc2)nc2c1oc1ccccc12 | -11.4%
Cc1cc(C)cc(OCC(=O)NNC(=O)c2cc3ccccc3oc2=O)c1 | 1.34%
Clc1ccc(CSc2nnc3c(n2)[nH]c2ccccc23)cc1 | -10.6%
CC(=O)Nc1ccc(OCC(=O)NCc2ccc(C)cc2)cc1 | -12.3%
CCNC(=O)CCc1nc(-c2ccc(C)cc2)no1 | 8.03%
CCc1cc2c(=O)c(-c3ccc(F)cc3)c(C(F)(F)F)oc2cc1OCC(=O)O | -6.75%
Cn1c(C(=O)NCCCN2CCCCC2)cc2sccc21 | -19.5%
CNC(=O)c1csc(Cc2c(Cl)sc3ccc(Cl)cc23)n1 | -3.68%
CN(c1ccc(C(=O)NCCC2=CCCCC2)cc1)S(C)(=O)=O | -36.2%
CCNc1nc(NCC)nc(N/N=C/c2ccc(O)c(OC)c2)n1 | -10%
COc1ccc(/C=C/C(=O)Nc2cccnc2)cc1OC | -3.38%
Cc1nc2c(ncn2-c2ccccc2)c(=O)n1NC(=O)CN1CCCC1 | -14.3%
Cc1cccc(-[n+]2c(-c3cccc(Br)c3)[nH]c3nc4ccccc4nc32)c1 | -76.7%
